From ChEMBL document CHEMBL1145831 (J Med Chem, 2003)

Columns and labels:
[1] = tested on: CCRF-CEM; assay: In vitro growth inhibitory activity in the human CCRF-CEM leukemia cell line.; type: functional, cell-based
Method in brief: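 CCRF-CEM human leukemia cells in log phase, 4.8 × 10⁴ cells per 2 mL well. Medium was RPMI-1640 with 10% dialyzed FBS and 25 mM HEPES. Compounds were serially diluted 1:3 in DMSO and added to duplicate wells, with DMSO-only controls, at 0.5% final DMSO. Cells were exposed 72 h at 37 °C in humidified 5% CO₂, then counted. IC50 in nM.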

[2] = tested on: Mus musculus; assay: In vivo antitumor activity against murine pancreatic adenocarcinoma and measured as % weight loss on a schedule of 3,4,6 days and at a total dose of 12 mg/kg; type: functional
Method in brief: (§1)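 Mice bearing drug-sensitive murine pancreatic adenocarcinoma Panc-03 were dosed on the listed days at the listed total doses. Dosing solutions were made in water from stock solutions and injected within 20 min. Chlorohydrin solutions were acidified with 0.05% citric acid. Tolerance was recorded as body weight loss and number of deaths.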

[3] = tested on: Mus musculus; assay: In vivo antitumor activity against murine pancreatic adenocarcinoma and measured as number of deaths on a schedule of 3,4,6,10 days and at a total dose of 3.5 mg/kg; type: ADME, organism-based; set-up: dose 3.5 mg/kg; details: 240 h; method in brief: as §1
[4] = tested on: Mus musculus; assay: Ratio of the median tumor weight in the treatment group over the median tumor weight in the control group on a schedule of 3,4,6,10 days and at a total dose of 3.5 mg/kg; type: functional
Method in brief: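 Panc-03 murine pancreatic adenocarcinoma in mice, with injectable solutions prepared in water from stock and given within 20 min; chlorohydrins were acidified with 0.05% citric acid. %T/C is median tumor weight of the treated group over that of the control group × 100, calculated when control median tumor weight reaches 1 g. T/C ≤ 42% is taken as significant activity.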

[5] = tested on: Mus musculus; assay: In vivo antitumor activity against murine pancreatic adenocarcinoma and measured as % weight loss on a schedule of 3,4,6 days and at a total dose of 6 mg/kg; type: functional; method in brief: as §1
[6] = tested on: Mus musculus; assay: In vivo antitumor activity against murine pancreatic adenocarcinoma and measured as number of deaths on a schedule of 3,4,6 days and at a total dose of 12 mg/kg; type: ADME, organism-based; set-up: dose 12 mg/kg; details: 144 h; method in brief: as §1
[7] = tested on: Mus musculus; assay: In vivo antitumor activity against murine pancreatic adenocarcinoma and measured as % weight loss on a schedule of 3,4,6,10 days and at a total dose of 3.5 mg/kg; type: functional; method in brief: as §1
[8] = tested on: Mus musculus; assay: In vivo antitumor activity against murine pancreatic adenocarcinoma and measured as number of deaths on a schedule of 3,4,6 days and at a total dose of 6 mg/kg; type: ADME, organism-based; set-up: dose 6 mg/kg; details: 144 h; method in brief: as §1

Row | SMILES | IC50 [1] | also measured
1 | COc1ccc(C[C@H]2NC(=O)/C=C/C[C@@H]([C@H](C)[C@@H](O)[C@@H](Cl)c3ccc(COC(=O)C(C)(C)CN)cc3)OC(=O)[C@H](CC(C)C)OC(=O)C(C)(C)CNC2=O)cc1Cl | 0.004 nM | 
2 | COc1ccc(C[C@H]2NC(=O)/C=C/C[C@@H]([C@H](C)[C@H]3O[C@@H]3c3ccc(CO)cc3)OC(=O)[C@H](CC(C)C)OC(=O)C(C)(C)CNC2=O)cc1Cl | 0.004 nM | Weight loss [2]: -18.4%; Death [3]: 0; T/C [4]: 14%; Weight loss [5]: -19.5%; Death [6]: 4; Weight loss [7]: 10.5%; Death [8]: 1
3 | COc1ccc(C[C@H]2NC(=O)/C=C/C[C@@H]([C@H](C)[C@@H]3O[C@H]3c3ccc(CO)cc3)OC(=O)[C@H](CC(C)C)OC(=O)C(C)(C)CNC2=O)cc1Cl | 0.29 nM | 
4 | COc1ccc(C[C@H]2NC(=O)/C=C/C[C@@H]([C@H](C)[C@H]3O[C@@H]3c3ccc(C)c(C)c3)OC(=O)[C@H](CC(C)C)OC(=O)C(C)(C)CNC2=O)cc1Cl | 0.05 nM | 
5 | COc1ccc(C[C@H]2NC(=O)/C=C/C[C@@H]([C@H](C)[C@@H](O)[C@@H](Cl)c3ccc(CNC(=O)CN(C)C(=O)OC(C)(C)C)cc3)OC(=O)[C@H](CC(C)C)OC(=O)C(C)(C)CNC2=O)cc1Cl | 0.02 nM | 
6 | COc1ccc(C[C@H]2NC(=O)/C=C/C[C@@H]([C@H](C)[C@@H]3O[C@H]3c3cc(C)ccc3C)OC(=O)[C@H](CC(C)C)OC(=O)C(C)(C)CNC2=O)cc1Cl | 100 nM | 
7 | COc1ccc(/C=C/[C@@H](C)[C@@H]2C/C=C/C(=O)N[C@H](Cc3ccc(OC)c(Cl)c3)C(=O)NCC(C)(C)C(=O)O[C@@H](CC(C)C)C(=O)O2)cc1 | 12 nM | 
8 | COc1ccc(C[C@H]2NC(=O)/C=C/C[C@@H]([C@H](C)[C@@H](O)[C@@H](Cl)c3ccc(CNCCN)cc3)OC(=O)[C@H](CC(C)C)OC(=O)C(C)(C)CNC2=O)cc1Cl | 0.092 nM | 
9 | COc1ccc(C[C@H]2NC(=O)/C=C/C[C@@H]([C@H](C)[C@H]3O[C@@H]3c3ccc(CC(=O)O)cc3)OC(=O)[C@H](CC(C)C)OC(=O)C(C)(C)CNC2=O)cc1Cl | 0.79 nM | 
10 | COc1ccc(C[C@H]2NC(=O)/C=C/C[C@@H]([C@H](C)/C=C/c3cc(C)ccc3C)OC(=O)[C@H](CC(C)C)OC(=O)C(C)(C)CNC2=O)cc1Cl | 440 nM | 
11 | COc1ccc(C[C@H]2NC(=O)/C=C/C[C@@H]([C@H](C)/C=C/c3ccc(O)cc3)OC(=O)[C@H](CC(C)C)OC(=O)C(C)(C)CNC2=O)cc1Cl | 4 nM | 
12 | COc1ccc(C[C@H]2NC(=O)/C=C/C[C@@H]([C@H](C)/C=C/c3ccc(C)c(C)c3)OC(=O)[C@H](CC(C)C)OC(=O)C(C)(C)CNC2=O)cc1Cl | 70 nM | 
13 | CCN(CC)Cc1ccc([C@H](Cl)[C@H](O)[C@@H](C)[C@@H]2C/C=C/C(=O)N[C@H](Cc3ccc(OC)c(Cl)c3)C(=O)NCC(C)(C)C(=O)O[C@@H](CC(C)C)C(=O)O2)cc1 | 0.005 nM | 
14 | COc1ccc(C[C@H]2NC(=O)/C=C/C[C@@H]([C@H](C)[C@H]3O[C@@H]3c3ccc(COC(=O)CNC(=O)OC(C)(C)C)cc3)OC(=O)[C@H](CC(C)C)OC(=O)C(C)(C)CNC2=O)cc1Cl | 0.0055 nM | 
